From PMC9583317 (ACS Omega, 2022)
Numbered stars: 1 amine (or outer) side, 2 acyl side, 3 side chain; on linkers, the order of the positions; unused ones are H or OH. Square brackets hold non-standard residues; d marks the D form. Peptide text beside a SMILES is read from it. X1 = O=C(C(=Cc1ccccc1)N[*:1])[*:2]

Assays:
Proteinase K = Proteinase K (Parengyodontium album, UniProt P06873); test: Proteolytic stability with proteinase K; assay type: in vitro ADME; settings: 6 h, room temperature
Method in brief: (§1)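 Self-assembled peptide nanoparticles were exposed to proteinase K or trypsin for 6 h at room temperature with constant low-rpm stirring. Degradation was assessed by reverse-phase HPLC on a C-18 column. Morphological change of enzyme-treated particles was imaged by TEM.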

trypsin = test: Proteolytic stability with trypsin; assay type: in vitro ADME; settings: 6 h, room temperature
Method in brief: as §1

Red blood cells (RBCs) = test: In vitro hemolysis; assay type: cell-based; settings: human RBC suspension, 39 to 773 μM, 37 °C, 3 h, absorbance 540 nm
Method in brief: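 Human blood collected in 10% citrate-phosphate-dextrose. RBCs pelleted at 1500g, 10 min, 25 °C, and washed 3–5 times in PBS. A 10% (v/v) packed-RBC suspension was mixed 1:1 with peptide nanoparticles (39–773 μM) or the siRNA nanocomplex (70–280 nM). Incubated 3 h at 37 °C, then re-spun. Released hemoglobin read in supernatant at 540 nm. PBS and 0.2% Triton X-100 served as controls.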

[1] = ref [31]; cited from earlier work

Sequence of Proteinase K (P06873 106-384): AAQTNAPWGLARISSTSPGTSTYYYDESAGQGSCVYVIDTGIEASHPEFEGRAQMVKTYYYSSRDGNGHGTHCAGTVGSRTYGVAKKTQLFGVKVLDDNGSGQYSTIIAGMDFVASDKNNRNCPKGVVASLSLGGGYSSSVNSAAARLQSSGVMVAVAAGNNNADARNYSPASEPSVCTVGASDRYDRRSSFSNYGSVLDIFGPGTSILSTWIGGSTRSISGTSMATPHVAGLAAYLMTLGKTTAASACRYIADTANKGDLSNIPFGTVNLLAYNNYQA

Compound | morphological change after proteinase K (TEM) (Proteinase K) | stability to trypsin compared with natural analogue RFRGD (trypsin; RP-HPLC C-18, RFRGD NPs in PBS (Fig S2b)) | morphological change after trypsin (TEM) (trypsin; TEM) | proteolytic stability to trypsin (RP-HPLC) (trypsin; constant stirring, RP-HPLC C-18) | hemolysis (Red blood cells (RBCs)) | size of nanospheres [1]
N=C(N)NCCC[C@H](NC(=O)C(=Cc1ccccc1)NC(=O)[C@@H](N)CCCNC(=N)N)C(=O)NCC(=O)N[C@@H](CC(=O)O)C(N)=O [RΔFRGD] (H-R[X1]RGD-NH2) | no changes in morphological structures | significantly more stable | no changes in morphological structures | observable degradation | less than 5% | –
arginine-α,β-dehydrophenylalanine [RΔF] | – | – | – | – | – | 60–80 nm
